Results taken from ChEMBL document CHEMBL4825712.

Key:
A549 = experiment: Cytotoxicity against human A549 cells by MTT assay; type: cell-based
How it was run: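 MTT assay run according to the manufacturer's instructions, concurrently with NP immunostaining of infected A549 cultures.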

Influenza A virus = experiment: Antiviral activity against Influenza A virus A/WSN/33(H1N1) infected in human A549 cells assessed as viral replication measured after 24 hrs by immunofluorescence microscopy; type: functional, organism-based; conditions: A/WSN/1933(H1N1); for IC50: A549, 24 h; for IC90: A549, time 24 hrs
How it was run: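 A549 cells were infected with A/WSN/33 at MOI 0.01 for 24 h, then fixed in 4% formaldehyde and permeabilized with 0.1% Triton X-100. They were immunostained for NP with an Alexa-488 secondary plus DAPI and imaged on an image cytometer. Percent infection = NP-positive cells divided by total cells.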

[1] = Selectivity index, ratio of CC50 for human A549 cells to IC50 for antiviral activity against Influenza A virus A/WSN/33(H1N1) infected in human A549 cells; type: toxicity, cell-based; conditions: read-out: Selectivity Index
How it was run: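 Ratio of CC50 to IC50. IC50 came from A549 cells pretreated 2 h with compound, then infected 24 h with WSN-PB2-Nanoluc at MOI 0.02 and read by Nano-Glo luminescence. CC50 was measured by CellTiter-Glo.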

SMILES | CC10 (A549) | CC50 (A549) | IC50 (Influenza A virus) | IC90 (Influenza A virus) | selectivity ratio [1]
Cc1cc(Cl)ccc1N(CCO)S(=O)(=O)c1cc(Cl)ccc1Cl | > 5 µM | > 5 µM | > 5 µM | > 5 µM | –
CCN(c1ccc(F)cc1F)S(=O)(=O)c1cccc(Cl)c1 | 10.3 µM | – | 0.49 µM | 10.3 µM | > 51
CCN(c1ccc(F)cc1F)S(=O)(=O)c1ccccc1Cl | > 25 µM | – | > 25 µM | > 25 µM | –
C#CCN(c1ccc(Cl)cc1C)S(=O)(=O)c1cc(Cl)ccc1Cl | > 5 µM | > 5 µM | 0.12 µM | 3.4 µM | > 42
Cc1ccccc1N(C)S(=O)(=O)c1cc(Cl)ccc1Cl | > 5 µM | > 5 µM | > 5 µM | > 5 µM | –
CCN(c1ccc(C)nn1)S(=O)(=O)c1cc(Cl)ccc1Cl | – | – | > 5 µM | – | –
CCN(c1ccc(F)cc1F)S(=O)(=O)c1ccc(Cl)cc1Cl | > 25 µM | – | > 25 µM | > 25 µM | –
CCN(c1ccc(C)cc1)S(=O)(=O)c1cc(Cl)ccc1Cl | > 25 µM | > 25 µM | 0.084 µM | 1.8 µM | > 298
CCN(c1ccc(CCN)cc1)S(=O)(=O)c1cc(Cl)ccc1Cl | > 25 µM | > 25 µM | > 25 µM | > 25 µM | –
CCN(c1ccc(C)nc1)S(=O)(=O)c1cc(Cl)ccc1Cl | – | – | > 5 µM | – | –
CCN(c1ccc(F)cc1F)S(=O)(=O)c1cccc(Cl)c1Cl | > 25 µM | – | > 25 µM | > 25 µM | –
C=CCN(c1ccc(Cl)cc1C)S(=O)(=O)c1cc(Cl)ccc1Cl | > 5 µM | > 5 µM | 0.037 µM | 0.43 µM | > 135
C#CCN(c1ccccc1C)S(=O)(=O)c1cc(Cl)ccc1Cl | > 5 µM | > 5 µM | 0.38 µM | 5.1 µM | > 13
CCN(c1ccc(F)cc1F)S(=O)(=O)c1cc(F)ccc1Cl | – | – | 0.22 µM | 9.8 µM | > 114
CCN(c1ccc(F)cc1F)S(=O)(=O)c1cc(F)ccc1F | > 25 µM | – | 3.4 µM | > 25 µM | > 7
CCN(c1cnc(C)nc1)S(=O)(=O)c1cc(Cl)ccc1Cl | – | – | > 5 µM | – | –
Cc1cc(Cl)ccc1N(CCF)S(=O)(=O)c1cc(Cl)ccc1Cl | > 5 µM | > 5 µM | 35 µM | > 5 µM | > 9
CCN(c1ccncc1Cl)S(=O)(=O)c1cc(Cl)ccc1Cl | – | – | > 5 µM | – | –
CCOC(=O)Cc1ccc(N(CC)S(=O)(=O)c2cc(Cl)ccc2Cl)cc1 | > 5 µM | > 5 µM | 0.08 µM | 5.7 µM | > 63
COCCN(c1ccc(Cl)cc1C)S(=O)(=O)c1cc(Cl)ccc1Cl | > 5 µM | > 5 µM | 1.2 µM | 6 µM | > 4
CCN(c1ccc(CCNC(C)=O)cc1)S(=O)(=O)c1cc(Cl)ccc1Cl | > 25 µM | > 25 µM | > 25 µM | > 25 µM | –
CCN(c1ccccc1)S(=O)(=O)c1cc(Cl)ccc1Cl | > 5 µM | > 5 µM | 0.86 µM | 6.9 µM | > 6
CCN(c1ccc(F)cc1F)S(=O)(=O)c1ccc(Cl)c(Cl)c1 | > 25 µM | – | > 25 µM | > 25 µM | –

SMILES | CC10 (A549) | CC50 (A549) | IC50 (Influenza A virus) | IC90 (Influenza A virus) | selectivity ratio [1]
Cc1ccccc1NS(=O)(=O)c1cc(Cl)ccc1Cl | > 5 µM | > 5 µM | > 5 µM | > 5 µM | –
CCN(c1c(F)cc(Cl)cc1F)S(=O)(=O)c1cc(Cl)ccc1Cl | 0.025 µM | > 5 µM | 0.41 µM | > 5 µM | > 12
CCN(c1ccc(F)cc1F)S(=O)(=O)c1cc(Cl)ccc1F | – | – | 0.82 µM | 18.5 µM | > 30
Cc1cc(Cl)ccc1N(CC1CC1)S(=O)(=O)c1cc(Cl)ccc1Cl | > 5 µM | > 5 µM | 0.49 µM | 2.8 µM | > 10
Cc1ccccc1N(C(C)C)S(=O)(=O)c1cc(Cl)ccc1Cl | > 5 µM | > 5 µM | 1.8 µM | > 5 µM | > 3
CCN(c1c(C)cc(Cl)cc1Cl)S(=O)(=O)c1cc(Cl)ccc1Cl | > 5 µM | > 5 µM | 0.39 µM | > 5 µM | > 13
CCN(c1cnccc1C)S(=O)(=O)c1cc(Cl)ccc1Cl | – | – | > 5 µM | – | –
CCN(c1ccncc1F)S(=O)(=O)c1cc(Cl)ccc1Cl | – | – | > 5 µM | – | –
CCN(c1ccccc1Cl)S(=O)(=O)c1cc(Cl)ccc1Cl | > 5 µM | > 5 µM | 0.15 µM | 1.5 µM | > 33
CCN(c1ccc(CC(=O)O)cc1)S(=O)(=O)c1cc(Cl)ccc1Cl | > 25 µM | > 25 µM | > 25 µM | > 25 µM | –
C=CCN(c1ccccc1C)S(=O)(=O)c1cc(Cl)ccc1Cl | > 5 µM | > 5 µM | 0.12 µM | 0.57 µM | > 42
CCN(c1ccc(Cl)cc1F)S(=O)(=O)c1cc(Cl)ccc1Cl | > 5 µM | > 5 µM | 0.15 µM | 1.8 µM | > 33
CCN(c1cnc(C)cn1)S(=O)(=O)c1cc(Cl)ccc1Cl | – | – | > 5 µM | – | –
CCN(c1ccc(CC(=O)N2CCN(C)CC2)cc1)S(=O)(=O)c1cc(Cl)ccc1Cl | > 25 µM | > 25 µM | > 25 µM | > 25 µM | –
CCN(c1ccc(F)cc1)S(=O)(=O)c1cc(Cl)ccc1Cl | > 5 µM | > 5 µM | 0.068 µM | 0.94 µM | > 74
Cc1cc(Cl)ccc1N(C(F)F)S(=O)(=O)c1cc(Cl)ccc1Cl | > 5 µM | > 5 µM | 1.3 µM | > 5 µM | > 4
CCN(c1ccc(F)cc1F)S(=O)(=O)c1c(Cl)cccc1Cl | > 25 µM | – | > 25 µM | > 25 µM | –
CCN(c1ccccc1C#N)S(=O)(=O)c1cc(Cl)ccc1Cl | > 5 µM | > 5 µM | 0.17 µM | 2.1 µM | > 29
CCN(c1ccc(CCO)cc1)S(=O)(=O)c1cc(Cl)ccc1Cl | > 25 µM | > 25 µM | > 25 µM | > 25 µM | –
CCN(c1ccc(Cl)cn1)S(=O)(=O)c1cc(Cl)ccc1Cl | – | – | > 5 µM | – | –
CCN(c1ccc(F)cc1F)S(=O)(=O)c1ccccc1 | > 25 µM | – | > 25 µM | > 25 µM | –
CCN(c1ccc(F)cc1F)S(=O)(=O)c1cc(Cl)cc(Cl)c1 | 25 µM | – | 0.75 µM | – | > 33
